The values that follow come from ChEMBL document CHEMBL3259673, “Campechic acids A and B: anti-invasive polyether polyketides from a soil-derived Streptomyces” (J Nat Prod, 2014).

One series relates to Micrococcus luteus. Put plainly: Antimicrobial activity against Micrococcus luteus ATCC 9343 after 20 hrs. Type of series: functional. The conditions noted are these: ATCC 9343, 20 h. In short, it runs like this:
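Micrococcus luteus was grown 20 h at 30 °C with shaking, then pelleted and suspended in saline at 1 × 10^5 cells/mL. It was then mixed 1:10 with Mueller Hinton broth plus compound in DMSO.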

The test system of the next series is Escherichia coli. The series can be described thus: Antimicrobial activity against Escherichia coli NIH-JC2 after 20 hrs. It counts as functional, organism-based. The procedure, abridged:
(§1)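 Broth microdilution. Overnight cultures (20 h, 30 °C, shaken) centrifuged and resuspended in saline at 1 × 10^5 cells/mL, diluted 1:10 into medium with sample in DMSO. C. albicans in yeast nitrogen base + 2% glucose, 30 °C. E. coli in Mueller Hinton broth, 37 °C. Growth read as A650 after 20 h. MIC reported.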

For another series, the system named is Candida albicans. Put plainly: Antimicrobial activity against Candida albicans IFO1594 after 20 hrs. Type of series: functional, organism-based. In short, it runs like this: as §1
Series [1] in a line: Antiinvasive activity against mouse 26-L5 cells after 6 to 8 hrs by matrigel assay. It counts as functional, cell-based. The procedure, abridged: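 Transwell chambers with 8.0-μm polycarbonate filters coated with Matrigel/fibronectin were used. Cells were fixed in methanol and stained with H&E. Non-invaded cells were swabbed off, and cells on the lower surface were counted in five fields per well. IC50 reported.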

The nature of series [2]: Cytotoxicity against mouse 26-L5 cells after 24 hrs by crystal violet staining assay. It counts as cell-based. In short, it runs like this:
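Colon 26-L5 cells (5 × 10^3/well) were seeded in RPMI with 1% FCS and graded compound concentrations. They were incubated 24 h at 37 °C under 5% CO2, washed with PBS and fixed in 20% formalin. Cells were stained 30 min with crystal violet, the dye was eluted in 30% acetic acid and A590 was read. IC50 reported.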

Series [3] is described as follows: Selectivity index, ratio of IC50 for cytotoxicity against mouse 26-L5 cells to IC50 for antiinvasive activity against mouse 26-L5 cells. It counts as toxicity, cell-based. The conditions noted are these: read-out: Ratio IC50.

Molecules are shown by their SMILES. In brackets after ≈: the same amount, converted by molar mass. Activity calls are given as the source filed them.

Regarding `C[C@H](C/C=C/[C@H](C)[C@@H](O)CC1CCC(C)(C2CCC(C)([C@@H](C)O)O2)O1)C[C@@H](C)/C(O)=C/C(=O)[C@@H](C)C[C@@H](C)C[C@H](C)C[C@H](C)C(=O)O` (stereo partly specified), the minimum inhibitory concentration (MIC) (usually the smallest concentration in the dilution series that meets the test's criterion for growth inhibition) with Micrococcus luteus is 6.25 µg/mL (≈ 9.4 µM). Also, the result in the series with Escherichia coli and in the series with Candida albicans was inactive. For the same compound, the 50% inhibitory concentration (IC50) (in general, the midpoint of a concentration-inhibition curve) in series [1] is 300 nM; in series [2], 4500 nM. In series [3], the selectivity ratio stood at 15.
`CC[C@@H](C[C@@H](C)C[C@H](C)C[C@H](C)C(=O)O)C(=O)/C=C(\O)[C@H](C)C[C@H](C)C/C=C/[C@H](C)[C@@H](O)CC1CCC(C)(C2CCC(C)([C@@H](C)O)O2)O1` (stereo partly specified) yielded an MIC with Micrococcus luteus of 6.25 µg/mL (≈ 9.2 µM). Also, the result with Escherichia coli and in the series on Candida albicans was inactive. The IC50 in series [1] came to 5.5 nM. Besides, the selectivity ratio in series [3] is 73.
